# Experimental data gathered from unrelated publications.
# Each line is one published result; the experiments were not run side by side.
# RPS6KA5: Ribosomal protein S6 kinase alpha-5 (RPS6KA5, Homo sapiens, UniProt O75582)
# RPS6KA5 C-terminal kinase domain: Ribosomal protein S6 kinase alpha-5, C-terminal kinase domain (RPS6KA5, Homo sapiens, UniProt O75582)
# RPS6KA5 N-terminal kinase domain: Ribosomal protein S6 kinase alpha-5, N-terminal kinase domain (RPS6KA5, Homo sapiens, UniProt O75582)
SMILES,target,test,setting,endpoint,result
C=CC(=O)Nc1cc(Nc2nccc(Nc3cc(Cl)c(F)cc3C(C)(C)O)n2)c(OC)cc1N1CC[C@@H](N(C)C)C1,RPS6KA5,"enzyme activity, inhibitor",1 µM,inhibition,26%
Nc1nc(NC2CCCCC2)sc1C(=O)c1ccccc1,RPS6KA5,"enzyme activity, inhibitor",10 µM,remaining activity,122%
Cc1ccc(C(=O)Nc2ccc(CN3CCN(C)CC3)c(C(F)(F)F)c2)cc1C#Cc1cnc2cccnn12,RPS6KA5,"enzyme activity, inhibitor",23.5 nM,activity vs control,96%
C[C@H]1CCN(c2nccc(-c3cnn4ncccc34)n2)C1,RPS6KA5 C-terminal kinase domain,"binding, competition with immobilised ligand",1 µM,remaining binding,100%
CNCc1ccc(-c2cc(-c3nc(-c4ccc(S(=O)(=O)C(C)C)cc4)cnc3N)on2)cc1,RPS6KA5,"enzyme activity, inhibitor",2 µM,inhibition,0%
Cc1ccc(Nc2nccc(N(C)c3ccc4c(C)n(C)nc4c3)n2)cc1S(N)(=O)=O,RPS6KA5,"enzyme activity, inhibitor",0.3 µM,inhibition,6%
CCS(=O)(=O)c1cc2cc(C[C@](O)(CC(C)(C)c3ccc(F)cc3C(N)=O)C(F)(F)F)[nH]c2cn1,RPS6KA5 C-terminal kinase domain,"cell-free assay, competition with immobilised ligand",1 µM,remaining binding,100%
COc1cc2ncnc(Nc3ccc(Oc4ccccc4)c(C)c3C)c2cc1OC,RPS6KA5,"enzyme activity, inhibitor",1 µM,inhibition,2%
CC1CCCN1c1nccc(-c2cnn3ncccc23)n1 (stereo not drawn),RPS6KA5 N-terminal kinase domain,"binding, competition with immobilised ligand",1 µM,remaining binding,100%
Cc1cc(NC(=O)c2cccc3cc(-c4cccc5[nH]nc(N)c45)ccc23)ccc1F,RPS6KA5,"enzyme activity, inhibitor",0.1 µM,activity vs control,94%
Oc1cccc(-c2nc(N3CCOCC3)c3oc4ncccc4c3n2)c1,RPS6KA5,cell-free assay,0.5 µM,remaining signal,86.5%
O=c1nc(-c2ccccn2)sc2ccccc12,RPS6KA5 N-terminal kinase domain,"binding, competition with immobilised ligand",1 µM,remaining binding,94%
COc1cc(/C=C/C(=O)CC(=O)/C=C/c2ccc(O)c(OC)c2)ccc1O,RPS6KA5,"enzyme activity, inhibitor",1 µM,activity vs control,92%
Oc1cccc(-c2nc(N3CCOCC3)c3oc4ncccc4c3n2)c1,RPS6KA5,"enzyme activity, inhibitor",10 µM,remaining activity,105%
CCN(CC)CCNC(=O)c1c(C)[nH]c(/C=C2\C(=O)Nc3ccc(F)cc32)c1C,RPS6KA5,cell-free assay,0.5 µM,remaining signal,60.1%
O=C(O)[C@@H]1[C@@H](Cn2nnc3ccccc3c2=O)CC[C@H]1C(=O)c1ccc(OCCC2CCOCC2)cc1,RPS6KA5 N-terminal kinase domain,"cell-free assay, competition with immobilised ligand",1 µM,remaining binding,100%
CNC(=O)c1cc(Oc2ccc(NC(=O)Nc3ccc(Cl)c(C(F)(F)F)c3)cc2)ccn1,RPS6KA5,"enzyme activity, inhibitor",0.3 µM,inhibition,-5%
c1cnn2ncc(-c3ccnc(N4CCC45COC5)n3)c2c1,RPS6KA5 C-terminal kinase domain,"binding, competition with immobilised ligand",1 µM,remaining binding,100%
CCc1ccccc1C(=O)Nc1n[nH]c2c(C)c(F)c(C3C(C#N)=C(C)N(C)C(C)=C3C#N)cc12,RPS6KA5 C-terminal kinase domain,"cell-free assay, competition with immobilised ligand",1 µM,remaining binding,90%
Cn1c(=O)n(-c2ccc(C(C)(C)C#N)cc2)c2c3cc(-c4cnc5ccccc5c4)ccc3ncc21,RPS6KA5,"enzyme activity, inhibitor",10 µM,remaining activity,102%
CC1=C(C#N)C(c2ccc3c(c2)c(NC(=O)c2ccccc2C)nn3C)C(C#N)=C(C)N1,RPS6KA5 N-terminal kinase domain,"cell-free assay, competition with immobilised ligand",1 µM,remaining binding,91%
N#CCCc1ccc2c(c1)-c1[nH]c3ccc([N+](=O)[O-])cc3c1CC(=O)N2,RPS6KA5,cell-free assay,0.5 µM,remaining signal,94.2%
CCCS(=O)(=O)Nc1ccc(F)c(C(=O)c2c[nH]c3ncc(-c4ccc(Cl)cc4)cc23)c1F,RPS6KA5,"enzyme activity, inhibitor",1 µM,inhibition,< 10%
O=C(Nc1cnn(-c2csc(C(=O)NC3COC3)c2)c1)Nc1c(F)cccc1Cl,RPS6KA5,"enzyme activity, inhibitor",5 µM,remaining activity,104%
CC(C)(C)c1nc(-c2cccc(NS(=O)(=O)c3c(F)cccc3F)c2F)c(-c2ccnc(N)n2)s1,RPS6KA5,"enzyme activity, inhibitor, radiometric",1 µM,remaining activity,97%
Cc1ccc(C(=O)NCc2ccsc2)cc1C#Cc1cn(C(C)C)c2ncnc(N)c12,RPS6KA5,"enzyme activity, inhibitor",1 µM,activity vs control,104%
CN(c1ncccc1CNc1nc(Nc2ccc3c(c2)CC(=O)N3)ncc1C(F)(F)F)S(C)(=O)=O,RPS6KA5,"enzyme activity, inhibitor",1 µM,inhibition,31.9%
Nc1ncnc2occ(-c3ccc(NC(=O)Nc4cc(C(F)(F)F)ccc4F)cc3)c12,RPS6KA5 N-terminal kinase domain,"cell-free assay, inhibitor",20 µM,remaining signal,2.2%
COc1cc(-c2cn(C3CCc4c(F)cccc4N(CC(F)(F)F)C3=O)nn2)ccc1-n1cnc(C)c1 (stereo not drawn),RPS6KA5 N-terminal kinase domain,"cell-free assay, competition with immobilised ligand",1 µM,remaining binding,100%
COc1cc(Nc2cnc(C#N)c(O[C@H](C)CN(C)C)n2)ncc1-c1cnn(C)c1,RPS6KA5,"enzyme activity, inhibitor, radiometric",10 µM,remaining activity,41%
Cc1cnc(NC2CCOCC2)nc1-n1cnc(C(=O)NC(CN)c2cc(F)cc(Cl)c2)c1 (stereo not drawn),RPS6KA5,"enzyme activity, inhibitor, radiometric",1 µM,remaining activity,74%
Cc1c(NC(=O)c2cc(C(N)=O)nc3cc(F)ccc23)c(C(F)(F)F)nn1Cc1ccc(C(C)(C)C)cc1,RPS6KA5 C-terminal kinase domain,"cell-free assay, competition with immobilised ligand",1 µM,remaining binding,89%
N[C@H]1CCN(c2nccc(-c3cnn4ncccc34)n2)C1,RPS6KA5 C-terminal kinase domain,"binding, competition with immobilised ligand",1 µM,remaining binding,100%
COc1ccc2cc(OCC3(C(=O)O)CN(C(=O)c4ccc(F)cc4)C3)ccc2c1,RPS6KA5 N-terminal kinase domain,"cell-free assay, competition with immobilised ligand",1 µM,remaining binding,100%
C[C@@H]1CCN(C(=O)CC#N)C[C@@H]1N(C)c1ncnc2[nH]ccc12,RPS6KA5,"cell-free assay, inhibitor",0.5 µM,remaining signal,94.8%
CCCOc1ccc(OC)c(F)c1C(=O)c1ccc(C(=O)N[C@@H]2CNC[C@H]2NC(=O)c2ccc3[nH]ncc3c2)cc1,RPS6KA5,"enzyme activity, inhibitor",10 µM,remaining activity,2%
